Screens (PubChem BioAssay)
HEK293 NFkB inh = inhibitors of the PMA/ionomycin-induced NF-kB reporter in HEK293 cells. hit rate 0.21% among 62,000. AID 465. HEK-293 NF-kB luciferase reporter, luminescence. inhibition, % at 3 µM;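 active = inhibition above the mean of all tested compounds plus 3 SD, cut at about 40% in these data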
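Reagent: PMA plus ionomycin mix as NF-kB-activating stimulus. Assay system: NF-kB luciferase reporter HEK-293 cells. Technique: luminescence from luciferase substrate reagent. Incubation: 1 h compound pre-incubation, 16 h PMA/ionomycin at 37 °C. Benchmarks: DMSO only as uninhibited control, 10 µM reference inhibitor as full inhibition. Repeats: tested once.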
mHtt clearance = mutant huntingtin protein clearance. HeLa Exon1htt(103Q)mCFP, aggregate imaging; zero = plate's median compound well. inhibition, % at 1.5 µM. hit rate 0.42% among 47,000. AID 853;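 active = inhibition of aggregate fluorescence above about 70%, also judged a hit by eye on the cell image, limit read from the data, passing the limit was not always enough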;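 note: cells exposed to compound for three days before fixation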
M1 antagonist = antagonists of rat M1 muscarinic receptor | P08482 | CHO-M1 cells, Fluo-4 calcium, ACh EC80 antagonist mode; hits give low values | B-score at 10 µM | hit rate 3.4% among 64,000 | AID 628;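 active = calcium fluorescence response, raw or row-and-column corrected B-score, differing from the plate sample mean either way at a set confidence level, mostly lower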
Target sequence (P08482 whole entry, looked up): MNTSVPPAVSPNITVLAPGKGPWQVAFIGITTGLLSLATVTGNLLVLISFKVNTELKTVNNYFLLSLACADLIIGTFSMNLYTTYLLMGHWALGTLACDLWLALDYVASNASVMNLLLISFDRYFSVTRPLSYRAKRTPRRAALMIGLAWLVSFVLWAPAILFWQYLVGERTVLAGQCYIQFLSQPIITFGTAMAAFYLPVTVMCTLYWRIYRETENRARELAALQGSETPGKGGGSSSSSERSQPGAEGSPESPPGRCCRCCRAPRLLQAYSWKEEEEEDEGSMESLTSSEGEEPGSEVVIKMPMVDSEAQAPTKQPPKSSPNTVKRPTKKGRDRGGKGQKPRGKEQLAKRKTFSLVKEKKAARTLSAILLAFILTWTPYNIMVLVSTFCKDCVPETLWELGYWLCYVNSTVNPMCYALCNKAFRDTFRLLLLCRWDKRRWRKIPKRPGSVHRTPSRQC
D1 allo mod = allosteric modulators of human D1 dopamine receptor; HEK293 D1, CRE-luciferase, dopamine EC30 potentiation; actives deviate in either direction; B-score at 10 µM; hit rate 5.9% among 58,000; AID 641;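 active = luminescence count or its row- and column-corrected plate score outside the 99.7% band of the plate's sample wells, on either side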
Jurkat viability = cytotoxicity toward Jurkat cells; Jurkat E6.1 viability, ATP luminescence, 48 h; inhibition, % at 4 µM; hit rate 1.2% among 56,000; AID 463;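 active = inhibition above the mean inhibition of all tested compounds plus 3 SD, cut at about 28% in these data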
M1 ag = M1 muscarinic receptor agonism. CHO-M1 cells, Fluo-4 calcium fluorescence, agonist mode; hits give high values. B-score at 10 µM. hit rate 3% among 64,000;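 active = fluorescence rise, raw or as B-score row- and column-corrected plate score, outside the 99.7% band of its plate's samples, either direction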
D1 PAM confirm = D1 receptor (human) allosteric modulation, confirmed | hit rate 88% among 2,200 | luminescence at 10 µM | AID 642 | HEK293 D1 CRE-luciferase, dopamine EC30 potentiation; hits give high values | shares compounds with D1 allo mod;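 active = luminescence in either of two replicates above the same-plate mean plus 3 SD of the low-dose dopamine control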
D1 no dopamine = activates D1 CRE-luciferase signal without dopamine present. shares compounds with D1 allo mod. HEK293 D1 CRE-luciferase, luminescence, no dopamine; hits give high values. luminescence at 10 µM. hit rate 0.8% among 1,900. AID 646; in the data active = luminescence above about 3900
Isoprot counter = isoproterenol response counter-screen activity for D1 modulators; luminescence at 10 µM; HEK293 D1 CRE-luciferase, isoproterenol EC30 counter-screen; hits give high values; shares compounds with D1 allo mod; hit rate 63% among 2,200;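 active = luminescence in either replicate above plate mean of wells with a partly effective reference agonist dose plus 3 SD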;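 note: isoproterenol raises cAMP through native beta-adrenoceptor Gs so signal bypasses D1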
Each line names hits and unclear results; the compound was inactive in the other large screens (follow-up assays come after a bar, where shown). An excerpt weighted towards active compounds, which were near 9.5% of everything screened.

Cc1cc(NC(=O)CC(CN(C)S(=O)(=O)c2ccccc2)c2ccccc2)no1 (stereo unspecified)	none (no result: mHtt clearance)
COc1ncnc2c1oc1nc(C(C)C)c3c(c12)CC(C)(C)OC3	D1 allo mod 8.7 (no result: mHtt clearance) | D1 PAM confirm 20880 | D1 no dopamine inactive | Isoprot counter 7356
COc1ccc(NC(=O)c2cccs2)cc1OC	D1 allo mod 8 | D1 PAM confirm 13868 | D1 no dopamine inactive | Isoprot counter 3488
COc1ccc(CNC(=O)C(OC(C)=O)c2ccccn2)cc1 (stereo unspecified)	none
COC(=O)c1c(-c2cccs2)csc1NC(=O)CN1CCOCC1	D1 allo mod 28 (no result: mHtt clearance) | D1 PAM confirm 18224 | D1 no dopamine inactive | Isoprot counter 10288
Cc1oc(-c2ccc(Cl)cc2)nc1CN1CCC(C(=O)N2CCN(Cc3ccccc3)CC2)CC1	none (no result: mHtt clearance)
C=CCn1c(=S)[nH]c2nc3c(cc2c1=O)CCCC3	D1 allo mod 6 (no result: HEK293 NFkB inh, mHtt clearance, Jurkat viability) | D1 PAM confirm 13488 | D1 no dopamine inactive | Isoprot counter inactive
CCC(Sc1nc(=O)cc(N)n1-c1ccccc1)C(=O)Nc1ccc(Cl)cn1 (stereo unspecified)	none (no result: mHtt clearance, D1 allo mod)
COc1cc(-c2nc(S(=O)(=O)c3ccccc3)c(N3CCOCC3)o2)cc(OC)c1OC	D1 allo mod 5.1 (no result: Jurkat viability) | D1 PAM confirm 11504 | D1 no dopamine inactive | Isoprot counter 5088
COc1ccc(C(=O)Nc2ccncc2)cc1OC	D1 allo mod 13 (no result: mHtt clearance) | D1 PAM confirm 20440 | Isoprot counter 3884
CCOC(=O)/C=C1\NC2(CCCCC2)Cc2cc(OC)c(OC)cc21	none (no result: HEK293 NFkB inh, M1 antagonist, D1 allo mod, Jurkat viability, M1 ag)
Cc1cccc(-c2c3c(=O)n(C)c(=O)n(C)c3cn2CC2CCCO2)c1 (stereo unspecified)	none (no result: mHtt clearance)
CCOc1ccc(C(=O)Nc2nncs2)cc1OCC	D1 allo mod 10 (no result: mHtt clearance) | D1 PAM confirm 18420 | D1 no dopamine inactive | Isoprot counter 4240
Clc1ncnc2scc(-c3ccccc3)c12	none (no result: HEK293 NFkB inh, M1 antagonist, D1 allo mod, Jurkat viability, M1 ag)
CCCCCn1c(NCc2ccco2)nc2ccccc21	D1 allo mod 6.3 | D1 PAM confirm 12176 | D1 no dopamine inactive | Isoprot counter inactive
O=C(CCCCn1c(=O)c2ccccc2n(CC(=O)NC2CCCC2)c1=O)NC1CCCC1	D1 allo mod 4.4 (no result: mHtt clearance) | D1 PAM confirm inactive | D1 no dopamine inactive | Isoprot counter inactive
O=C(NCC(=O)N(CC1CCCO1)C(C(=O)NC1CCCC1)c1cccnc1)c1ccco1 (stereo unspecified)	none (no result: mHtt clearance)
CCOC(=O)CSCC(=O)Nc1c(C(=O)C2CC2)oc2ccccc12	none (no result: HEK293 NFkB inh, M1 antagonist, D1 allo mod, Jurkat viability, M1 ag)
Cc1ccc(NC(=O)CCc2c(C)nc3ncnn3c2C)cc1	none
Cc1cc(Nc2ccc(F)c(Cl)c2)n2ncnc2n1	D1 allo mod 4.3 (no result: mHtt clearance) | D1 PAM confirm 8188 | D1 no dopamine inactive | Isoprot counter 3716
CCOC(=O)c1c(NC(=O)CSc2nnc(-c3cccnc3)o2)sc(C(C)=O)c1C	D1 allo mod 4 (no result: mHtt clearance) | D1 PAM confirm 6332 | D1 no dopamine inactive | Isoprot counter 3396
Cc1csc(SCc2nc3sc4c(c3c(=O)[nH]2)CCC4)n1	none
CCCc1[nH]nc2c1C(c1ccc(OC)cc1OC)C(C#N)=C(N)O2 (stereo unspecified)	D1 allo mod 7.7 (no result: mHtt clearance) | D1 PAM confirm 14308 | D1 no dopamine inactive | Isoprot counter 4880
Cc1cc(=O)n(CC=C(Cl)Cl)c2ccccc12	D1 allo mod 2.9 (no result: mHtt clearance) | D1 PAM confirm 7272 | D1 no dopamine inactive | Isoprot counter inactive
O=c1cc(O)nc(SC23CC4CC(CC(C4)C2)C3)[nH]1	none
O=C(CC1Sc2ncnn2C1=O)Nc1ccc(Br)cc1 (stereo unspecified)	none (no result: mHtt clearance)
COc1cc2c(cc1OC)/C(=C/C(=O)N1CCOCC1)NC(C)(C)C2	D1 allo mod 10 (no result: mHtt clearance) | D1 PAM confirm 18680 | D1 no dopamine inactive | Isoprot counter 4848
C=CCc1c(C)nc(SC)nc1Nc1ccc(C(C)=O)cc1	D1 allo mod 4.1 | D1 PAM confirm 10112 | D1 no dopamine inactive | Isoprot counter 6408
COc1ccc(-c2cc(N)n(S(=O)(=O)c3c(F)c(F)c(F)c(F)c3F)n2)cc1OC	D1 allo mod 4.9, Jurkat viability 88 | D1 PAM confirm 11216 | D1 no dopamine inactive | Isoprot counter 5304
O=C(O)c1cn(-c2ccccc2)nc1-c1ccncc1	none (no result: mHtt clearance, D1 allo mod)
CCOC(=O)C(NCCCO)c1ccccc1 (stereo unspecified)	D1 allo mod 2.8 | D1 PAM confirm inactive | D1 no dopamine inactive | Isoprot counter inactive
CN(C)CCCN1C(=O)C(=O)/C(=C(/O)c2ccc3c(c2)OCCO3)C1c1ccccn1 (stereo unspecified)	none (no result: mHtt clearance)
Cc1ccc(NC2c3ncccc3C(=O)N2C2CCCCC2)cc1 (stereo unspecified)	D1 allo mod 11 (no result: mHtt clearance) | D1 PAM confirm 13584 | Isoprot counter 3228
COc1ccc(-c2cc(C(F)(F)F)n3nc(C(=O)N4CCCCC4)cc3n2)cc1	D1 allo mod 5.7 (no result: HEK293 NFkB inh, mHtt clearance, Jurkat viability) | D1 PAM confirm 8620 | D1 no dopamine inactive | Isoprot counter inactive
N#CCc1nc2c3c4c(sc3ncn2n1)CCCC4	D1 allo mod 9.5 (no result: HEK293 NFkB inh, mHtt clearance, Jurkat viability) | D1 PAM confirm 11284 | D1 no dopamine inactive | Isoprot counter 3464
CCNc1nc(Oc2ccc(=O)n(C)n2)nc(N2CCOCC2)n1	none
CCN1CCN(CC(O)COCc2ccccc2)CC1 (stereo unspecified)	none (no result: mHtt clearance)
Cn1c(Cn2cnc3ccccc32)nnc1SCc1ccccc1	none (no result: mHtt clearance)
COc1cccc(C(CC(=O)NCc2ccco2)NS(=O)(=O)c2ccc(C)cc2)c1OC (stereo unspecified)	none (no result: mHtt clearance)
Cc1ccc(C(=O)N(c2c(C)n(C)n(-c3ccccc3)c2=O)C(C)C)cc1	none (no result: HEK293 NFkB inh, M1 antagonist, D1 allo mod, Jurkat viability, M1 ag)
CCOc1ccc(-c2nnn(CC(=O)Nc3ccccc3OC)n2)cc1OCC	D1 allo mod 9.4 (no result: mHtt clearance) | D1 PAM confirm 19984 | D1 no dopamine inactive | Isoprot counter 4200
COC(=O)c1cc2sc(Cl)cc2n1CC(=O)N1CCCc2ccccc21	D1 allo mod 5.5 (no result: mHtt clearance) | D1 PAM confirm 9576 | D1 no dopamine inactive | Isoprot counter inactive
Cc1ccc(C(=O)CSc2ncnc3sc4c(c23)CCC(C)C4)cc1 (stereo unspecified)	none (no result: HEK293 NFkB inh, M1 antagonist, D1 allo mod, Jurkat viability, M1 ag)
COc1ccc(S(=O)(=O)N2Cc3ccccc3CC2C(=O)O)cc1OC (stereo unspecified)	none (no result: D1 allo mod)
CCCCc1cc2c(c(NC(C)=O)n1)c(=O)oc1ccccc12	D1 allo mod 15 | D1 PAM confirm 14552 | D1 no dopamine inactive | Isoprot counter 3356
CCOC(=O)C1=C(N)n2c(s/c(=C\c3cccs3)c2=O)=C(C(=O)OCC)C1c1cccs1 (stereo unspecified)	D1 allo mod 4.6, Jurkat viability 86 | D1 PAM confirm 10396 | D1 no dopamine inactive | Isoprot counter 4364
CCOC(=O)/C=C1\NC(C)(C)Cc2cc(OC)c(O)cc21	D1 allo mod 4 | D1 PAM confirm 8420 | D1 no dopamine inactive | Isoprot counter inactive
CCOC(=O)CNc1c(-c2ccc(O)cc2)nc2ccccn12	none (no result: mHtt clearance)
CCCCNc1nc(N(C)c2ccccc2)nc(-n2ccnc2)n1	D1 allo mod 4.6 | D1 PAM confirm 17552 | D1 no dopamine inactive | Isoprot counter 4732
